Data published in ChEMBL document CHEMBL1177639, “Synthesis and biological evaluation of 5-substituted and 4,5-disubstituted-2-arylamino oxazole TRPV1 antagonists” (Bioorg Med Chem, 2010).
Each block holds one molecule with its values, some of them ahead of it.

How the values were obtained:
[1] = target: Transient receptor potential cation channel subfamily V member 1 (Homo sapiens, UniProt Q8NER1); assay: Antagonist activity at human recombinant TRPV1 receptor expressed in human 1321 cells assessed as inhibition of capsaicin-induced in intracellular calcium levels by FLIPR assay; type: functional, cell-based
[2] = Half life in rat at 10 umol/kg, iv; type: ADME, organism-based; conditions: in vivo
In short: (§1)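 Rat pharmacokinetics after 10 µmol/kg dosing, three animals per group for each of the iv and oral routes. Parameters reported are Vb (iv), CLp, t1/2 (iv), oral Cmax and oral bioavailability.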

[3] = Bioavailability in rat at 10 umol/kg, po; type: ADME, organism-based; conditions: in vivo; in short: as §1
[4] = Ratio of drug level in brain to plasma in rat at 10 umol/kg, iv and po; type: ADME, organism-based; conditions: read-out: BPR
[5] = Plasma clearance in rat at 10 umol/kg, iv and po; type: ADME, organism-based; in short: as §1
[6] = Terminal phase volume of distribution […] in rat at 10 umol/kg, iv; type: ADME, organism-based; conditions: in vivo, read-out: Vbeta; in short: as §1
[7] = Cmax in rat at 10 umol/kg, po; type: ADME, organism-based; parameters: dose 10 umol/kg, route oral; conditions: in vivo; in short: as §1
[8] = target: Voltage-gated inwardly rectifying potassium channel KCNH2 (Homo sapiens, UniProt Q12809); assay: Inhibition of human ERG
[9] = Inhibition of human cytochrom P450; type: ADME
[10] = test system: Salmonella typhimurium; assay: Mutagenic activity in Salmonella Typhimurium by Ames test; type: toxicity, organism-based; conditions: salmonella enterica subsp. enterica serovar typhimurium
[11] = target: T1, Transient receptor potential cation channel subfamily V member 2 (Rattus norvegicus, UniProt Q9WUD2); assay: Antagonist activity at rat TRPV2 receptor; type: functional
T1 sequence (Q9WUD2 whole entry): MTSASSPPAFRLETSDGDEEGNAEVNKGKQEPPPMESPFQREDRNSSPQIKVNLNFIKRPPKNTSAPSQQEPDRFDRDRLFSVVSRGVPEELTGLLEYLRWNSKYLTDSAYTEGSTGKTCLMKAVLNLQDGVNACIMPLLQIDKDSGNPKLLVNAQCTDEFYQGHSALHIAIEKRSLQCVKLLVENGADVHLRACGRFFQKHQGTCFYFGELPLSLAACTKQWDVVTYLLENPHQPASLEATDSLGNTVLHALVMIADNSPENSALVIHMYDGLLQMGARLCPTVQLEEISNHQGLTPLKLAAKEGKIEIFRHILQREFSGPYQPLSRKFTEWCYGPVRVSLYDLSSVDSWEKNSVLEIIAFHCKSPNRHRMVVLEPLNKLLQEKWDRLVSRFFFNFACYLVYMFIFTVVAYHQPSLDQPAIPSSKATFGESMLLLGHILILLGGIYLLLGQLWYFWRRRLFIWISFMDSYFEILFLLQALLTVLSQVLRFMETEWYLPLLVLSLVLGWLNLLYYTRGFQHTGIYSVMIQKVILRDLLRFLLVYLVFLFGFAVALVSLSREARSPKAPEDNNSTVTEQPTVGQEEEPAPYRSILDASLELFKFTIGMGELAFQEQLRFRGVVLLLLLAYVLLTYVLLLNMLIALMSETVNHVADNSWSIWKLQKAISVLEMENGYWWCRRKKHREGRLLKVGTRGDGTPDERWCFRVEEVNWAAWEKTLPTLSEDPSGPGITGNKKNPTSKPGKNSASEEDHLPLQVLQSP

[12] = test system: Canis familiaris; assay: Cardiotoxicity in anesthetized dog assessed as effect on hemodynamics at 57 times Cmax concentration; conditions: in vivo
[13] = target: Transient receptor potential cation channel subfamily M member 8 (Homo sapiens, UniProt Q7Z2W7); assay: Antagonist activity at human TRPM8 receptor; type: functional
[14] = target: Transient receptor potential cation channel subfamily V member 4 (Homo sapiens, UniProt Q9HBA0); assay: Antagonist activity at human TRPV4 receptor; type: functional
[15] = test system: Rattus norvegicus; assay: Analgesic activity in po dosed rat osteoarthritis model; type: functional
[16] = target: T2, Transient receptor potential cation channel subfamily V member 3 (Homo sapiens, UniProt Q8NET8); assay: Antagonist activity at human TRPV3 receptor; type: functional
T2 sequence (Q8NET8 whole entry): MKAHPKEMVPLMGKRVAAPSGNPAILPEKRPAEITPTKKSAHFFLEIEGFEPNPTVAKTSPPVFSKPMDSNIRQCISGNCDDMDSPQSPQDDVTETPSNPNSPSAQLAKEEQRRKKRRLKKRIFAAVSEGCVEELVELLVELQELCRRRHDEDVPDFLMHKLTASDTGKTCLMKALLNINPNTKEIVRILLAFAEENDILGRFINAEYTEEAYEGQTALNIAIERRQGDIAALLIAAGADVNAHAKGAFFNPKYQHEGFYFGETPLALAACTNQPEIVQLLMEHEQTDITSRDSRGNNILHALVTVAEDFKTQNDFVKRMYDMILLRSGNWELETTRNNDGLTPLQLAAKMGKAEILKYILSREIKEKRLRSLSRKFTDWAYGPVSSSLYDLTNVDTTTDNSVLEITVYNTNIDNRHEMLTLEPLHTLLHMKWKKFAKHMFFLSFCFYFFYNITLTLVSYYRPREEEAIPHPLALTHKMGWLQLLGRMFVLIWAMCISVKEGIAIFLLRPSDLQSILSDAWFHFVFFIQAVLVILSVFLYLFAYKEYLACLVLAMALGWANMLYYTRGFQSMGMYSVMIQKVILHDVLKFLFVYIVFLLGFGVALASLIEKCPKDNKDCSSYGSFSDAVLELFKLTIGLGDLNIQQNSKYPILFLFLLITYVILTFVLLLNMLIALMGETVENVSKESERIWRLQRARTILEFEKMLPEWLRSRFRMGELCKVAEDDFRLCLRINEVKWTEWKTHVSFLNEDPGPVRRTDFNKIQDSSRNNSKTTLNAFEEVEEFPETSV

[17] = test system: Rattus norvegicus; assay: Analgesic activity against carrageenan-induced thermal hyperalgesia in Sprague-Dawley rat assessed as paw withdrawal latency at 10 umol/kg, po by hotbox assay; type: functional

Chain of Transient receptor potential cation channel subfamily V member 1 (Q8NER1 whole entry): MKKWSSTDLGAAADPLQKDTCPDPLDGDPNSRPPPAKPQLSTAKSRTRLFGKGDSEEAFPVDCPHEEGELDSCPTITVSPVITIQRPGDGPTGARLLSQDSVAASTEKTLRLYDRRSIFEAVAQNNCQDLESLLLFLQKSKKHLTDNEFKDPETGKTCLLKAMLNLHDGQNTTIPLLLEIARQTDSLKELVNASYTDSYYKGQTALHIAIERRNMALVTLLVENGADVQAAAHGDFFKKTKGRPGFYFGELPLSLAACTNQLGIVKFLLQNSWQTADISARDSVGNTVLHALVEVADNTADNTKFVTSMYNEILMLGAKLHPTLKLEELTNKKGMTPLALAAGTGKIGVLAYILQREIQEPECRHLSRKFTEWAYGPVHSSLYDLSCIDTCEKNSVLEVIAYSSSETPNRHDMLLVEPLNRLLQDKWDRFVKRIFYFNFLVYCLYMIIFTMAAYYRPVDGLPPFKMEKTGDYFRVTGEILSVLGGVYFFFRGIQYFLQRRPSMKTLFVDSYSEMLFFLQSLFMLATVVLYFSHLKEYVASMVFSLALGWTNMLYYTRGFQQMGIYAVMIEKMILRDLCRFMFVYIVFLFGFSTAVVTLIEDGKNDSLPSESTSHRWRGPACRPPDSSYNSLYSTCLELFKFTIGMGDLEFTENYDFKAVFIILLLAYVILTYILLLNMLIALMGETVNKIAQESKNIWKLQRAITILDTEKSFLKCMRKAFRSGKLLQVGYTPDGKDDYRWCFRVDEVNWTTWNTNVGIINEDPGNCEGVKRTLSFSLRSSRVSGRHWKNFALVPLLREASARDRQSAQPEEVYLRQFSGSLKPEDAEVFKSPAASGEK
Chain of Voltage-gated inwardly rectifying potassium channel KCNH2 (Q12809 whole entry): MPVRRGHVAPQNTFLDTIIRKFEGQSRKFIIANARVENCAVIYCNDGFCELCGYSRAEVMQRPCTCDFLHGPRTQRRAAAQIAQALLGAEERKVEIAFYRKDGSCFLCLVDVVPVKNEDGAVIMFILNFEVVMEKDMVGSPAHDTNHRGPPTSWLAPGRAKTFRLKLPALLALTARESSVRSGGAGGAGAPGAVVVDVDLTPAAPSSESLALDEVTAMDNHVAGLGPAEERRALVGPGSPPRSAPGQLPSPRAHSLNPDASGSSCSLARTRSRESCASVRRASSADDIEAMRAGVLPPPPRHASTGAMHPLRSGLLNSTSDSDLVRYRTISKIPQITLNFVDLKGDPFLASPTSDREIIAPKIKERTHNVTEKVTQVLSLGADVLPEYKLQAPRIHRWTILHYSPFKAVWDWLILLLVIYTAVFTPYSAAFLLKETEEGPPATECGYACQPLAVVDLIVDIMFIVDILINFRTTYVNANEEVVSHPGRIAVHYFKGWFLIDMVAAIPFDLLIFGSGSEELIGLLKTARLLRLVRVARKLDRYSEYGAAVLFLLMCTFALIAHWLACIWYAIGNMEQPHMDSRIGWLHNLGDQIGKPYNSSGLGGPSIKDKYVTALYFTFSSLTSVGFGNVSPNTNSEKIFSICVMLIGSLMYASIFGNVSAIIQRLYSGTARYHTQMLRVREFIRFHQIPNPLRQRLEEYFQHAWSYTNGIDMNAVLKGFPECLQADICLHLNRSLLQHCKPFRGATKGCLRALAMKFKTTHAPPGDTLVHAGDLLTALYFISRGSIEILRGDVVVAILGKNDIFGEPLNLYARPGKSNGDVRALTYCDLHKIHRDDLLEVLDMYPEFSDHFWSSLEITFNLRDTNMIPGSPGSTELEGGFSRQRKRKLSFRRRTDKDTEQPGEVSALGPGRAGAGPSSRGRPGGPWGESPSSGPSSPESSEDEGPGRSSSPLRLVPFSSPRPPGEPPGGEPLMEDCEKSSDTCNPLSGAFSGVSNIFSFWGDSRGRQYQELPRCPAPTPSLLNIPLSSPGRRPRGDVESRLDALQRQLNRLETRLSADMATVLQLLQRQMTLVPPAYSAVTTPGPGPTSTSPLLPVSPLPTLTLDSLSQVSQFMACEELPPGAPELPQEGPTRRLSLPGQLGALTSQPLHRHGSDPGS
Chain of Transient receptor potential cation channel subfamily V member 4 (Q9HBA0 whole entry): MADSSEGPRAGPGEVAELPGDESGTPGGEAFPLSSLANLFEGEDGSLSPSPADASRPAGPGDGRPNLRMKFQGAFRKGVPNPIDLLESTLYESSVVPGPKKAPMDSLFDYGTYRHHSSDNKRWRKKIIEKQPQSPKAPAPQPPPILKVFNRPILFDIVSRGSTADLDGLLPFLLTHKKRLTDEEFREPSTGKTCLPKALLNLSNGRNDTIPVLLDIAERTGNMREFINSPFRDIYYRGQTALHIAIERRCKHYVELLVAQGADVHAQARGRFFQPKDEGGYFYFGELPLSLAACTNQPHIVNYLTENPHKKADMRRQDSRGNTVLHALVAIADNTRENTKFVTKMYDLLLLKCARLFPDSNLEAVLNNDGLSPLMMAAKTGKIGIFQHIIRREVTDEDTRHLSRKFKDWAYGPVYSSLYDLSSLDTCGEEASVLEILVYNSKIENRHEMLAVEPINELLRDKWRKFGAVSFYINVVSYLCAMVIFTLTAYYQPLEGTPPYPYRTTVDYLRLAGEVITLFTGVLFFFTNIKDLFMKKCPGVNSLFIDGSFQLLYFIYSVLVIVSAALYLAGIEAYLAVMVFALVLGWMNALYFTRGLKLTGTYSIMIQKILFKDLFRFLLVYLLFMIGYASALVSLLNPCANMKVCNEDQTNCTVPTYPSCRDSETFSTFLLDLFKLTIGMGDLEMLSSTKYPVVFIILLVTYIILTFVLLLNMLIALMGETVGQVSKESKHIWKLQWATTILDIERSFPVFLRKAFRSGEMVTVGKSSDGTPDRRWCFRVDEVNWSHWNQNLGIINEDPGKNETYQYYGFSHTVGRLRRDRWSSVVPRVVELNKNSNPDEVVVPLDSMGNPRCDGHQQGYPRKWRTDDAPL
Chain of Transient receptor potential cation channel subfamily M member 8 (Q7Z2W7 whole entry): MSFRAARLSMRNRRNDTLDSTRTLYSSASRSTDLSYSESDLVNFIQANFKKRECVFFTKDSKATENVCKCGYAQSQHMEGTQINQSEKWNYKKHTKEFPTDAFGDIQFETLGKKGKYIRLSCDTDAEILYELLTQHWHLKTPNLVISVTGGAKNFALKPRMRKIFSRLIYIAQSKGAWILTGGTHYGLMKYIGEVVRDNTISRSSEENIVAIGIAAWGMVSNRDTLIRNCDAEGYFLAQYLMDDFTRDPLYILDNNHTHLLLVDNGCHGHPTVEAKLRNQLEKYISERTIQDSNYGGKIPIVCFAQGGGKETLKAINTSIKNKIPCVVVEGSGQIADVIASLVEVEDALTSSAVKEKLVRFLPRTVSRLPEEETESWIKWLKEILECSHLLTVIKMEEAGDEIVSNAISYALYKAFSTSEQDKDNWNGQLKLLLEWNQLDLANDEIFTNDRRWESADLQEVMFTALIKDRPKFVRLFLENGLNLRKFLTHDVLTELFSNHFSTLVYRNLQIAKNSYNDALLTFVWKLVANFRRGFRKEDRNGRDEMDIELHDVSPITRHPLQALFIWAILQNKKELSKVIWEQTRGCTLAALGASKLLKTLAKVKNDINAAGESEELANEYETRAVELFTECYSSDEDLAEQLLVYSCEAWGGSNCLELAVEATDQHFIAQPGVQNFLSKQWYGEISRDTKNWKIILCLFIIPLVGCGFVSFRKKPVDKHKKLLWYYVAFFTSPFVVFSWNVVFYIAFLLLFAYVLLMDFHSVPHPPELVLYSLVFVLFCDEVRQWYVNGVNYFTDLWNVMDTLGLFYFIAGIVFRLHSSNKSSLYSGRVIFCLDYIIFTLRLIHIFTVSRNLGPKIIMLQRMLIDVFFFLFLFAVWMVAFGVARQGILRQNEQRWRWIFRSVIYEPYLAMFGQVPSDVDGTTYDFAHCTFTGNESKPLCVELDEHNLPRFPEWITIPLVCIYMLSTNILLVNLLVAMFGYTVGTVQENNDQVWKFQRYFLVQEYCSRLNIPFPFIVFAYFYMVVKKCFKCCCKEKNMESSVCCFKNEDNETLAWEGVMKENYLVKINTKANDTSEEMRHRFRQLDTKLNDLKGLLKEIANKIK

IC50 [1]: 187 nM
Structure (SMILES): OC1CCc2cccc(Nc3ncc(-c4ccccc4)o3)c2C1 (stereo unspecified)

IC50 [1]: 101 nM
Structure (SMILES): OC1CCc2cccc(Nc3ncc(-c4ccc(N5CCCC5)cc4)o3)c2C1 (stereo unspecified)

IC50 [1]: 1820 nM
Structure (SMILES): OC1CCc2cccc(Nc3ncc(Cc4ccccc4)o3)c2C1 (stereo unspecified)

IC50 [1]: 81 nM
Structure (SMILES): COc1ccc(-c2cnc(Nc3cccc4c3CC(O)CC4)o2)cc1 (stereo unspecified)

IC50 [1]: 62 nM
Structure (SMILES): Cc1ccc(-c2cnc(Nc3cccc4c3CC(O)CC4)o2)cc1 (stereo unspecified)

IC50 [1]: 26 nM
Structure (SMILES): CC(C)(C)c1ccc(-c2cnc(Nc3cccc4c3CC(O)CC4)o2)cc1 (stereo unspecified)

IC50 [1]: 15 nM
Structure (SMILES): OC1CCc2cccc(Nc3ncc(-c4ccc(Cl)cc4)o3)c2C1 (stereo unspecified)

IC50 [1]: 864 nM
Structure (SMILES): OC1CCc2cccc(Nc3nc(-c4ccccc4)co3)c2C1 (stereo unspecified)

half-life [2]: 2.8 h
bioavailability [3]: 33%
Kp [4]: 3
clearance [5]: 40 mL/min/kg
Vd [6]: 10 L/kg
Cmax [7]: 96 ng/mL
Structure (SMILES): Cc1nc(Nc2cccc3c2CC(O)CC3)oc1-c1ccc(C(F)(F)F)cc1 (stereo unspecified)

IC50 [1]: 9 nM
Structure (SMILES): OC1CCc2cccc(Nc3nc(Br)c(-c4ccc(C(F)(F)F)cc4)o3)c2C1 (stereo unspecified)

IC50 [1]: 157 nM
Structure (SMILES): Cc1cccc(-c2cnc(Nc3cccc4c3CC(O)CC4)o2)c1 (stereo unspecified)

IC50 [1]: 120 nM
Structure (SMILES): OC1CCc2c(cccc2Nc2ncc(-c3ccc(C(F)(F)F)cc3)o2)C1 (stereo unspecified)

IC50 [1]: 150 nM
Structure (SMILES): COC1CCc2cccc(Nc3ncc(-c4ccc(C(F)(F)F)cc4)o3)c2C1 (stereo unspecified)

IC50 [1]: 277 nM
Structure (SMILES): CN(c1ncc(-c2ccc(C(F)(F)F)cc2)o1)c1cccc2c1CC(O)CC2 (stereo unspecified)

IC50 [1]: 327 nM
Structure (SMILES): NC1CCc2cccc(Nc3ncc(-c4ccc(C(F)(F)F)cc4)o3)c2C1 (stereo unspecified)

half-life [2]: 3.8 h
bioavailability [3]: 52%
Kp [4]: 3
inhibition (INH) [9]: Not Active
clearance [5]: 20 mL/min/kg
IC50 [11]: 37000 nM
Vd [6]: 6.8 L/kg
IC50 [13]: 44000 nM
IC50 [14]: > 100000 nM
IC50 [16]: > 100000 nM
Cmax [7]: 130 ng/mL
Structure (SMILES): Cc1nc(Nc2cccc3c2C[C@H](O)CC3)oc1-c1ccc(C(F)(F)F)cc1
inhibition (INH) [8]: Not Active
Activity [10]: Non-toxic
Activity [12]: Non-toxic
ED50 [15]: 14 µmol/kg
Activity [17]: 52%

half-life [2]: 1.9 h
bioavailability [3]: 7%
Kp [4]: 3
clearance [5]: 73.3 mL/min/kg
Vd [6]: 12 L/kg
Cmax [7]: 20 ng/mL
Structure (SMILES): Cc1nc(Nc2cccc3c2C[C@@H](O)CC3)oc1-c1ccc(C(F)(F)F)cc1

IC50 [1]: 2.1 nM
Kp [4]: 3.7
Structure (SMILES): CCc1nc(Nc2cccc3c2CC(O)CC3)oc1-c1ccc(C(F)(F)F)cc1 (stereo unspecified)

IC50 [1]: 416 nM
Structure (SMILES): Cc1ccccc1-c1cnc(Nc2cccc3c2CC(O)CC3)o1 (stereo unspecified)

IC50 [1]: 374 nM
Structure (SMILES): O=C1CCc2cccc(Nc3ncc(-c4ccc(C(F)(F)F)cc4)o3)c2C1

half-life [2]: 0.7 h
IC50 [1]: 8.3 nM
bioavailability [3]: 5%
clearance [5]: 85 mL/min/kg
Vd [6]: 5.4 L/kg
Cmax [7]: 23 ng/mL
Structure (SMILES): OC1CCc2cccc(Nc3ncc(-c4ccc(C(F)(F)F)cc4)o3)c2C1 (stereo unspecified)

IC50 [1]: 114 nM
Structure (SMILES): CC(C)c1nc(Nc2cccc3c2CC(O)CC3)oc1-c1ccc(C(F)(F)F)cc1 (stereo unspecified)

IC50 [1]: 840 nM
Structure (SMILES): CC1(O)CCc2cccc(Nc3ncc(-c4ccc(C(F)(F)F)cc4)o3)c2C1 (stereo unspecified)

IC50 [1]: 229 nM
Structure (SMILES): FC(F)(F)c1ccc(-c2cnc(Nc3cccc4cnccc34)o2)cc1

IC50 [1]: 2 nM
Kp [4]: 0.13
Structure (SMILES): N#Cc1ccc(-c2nc(Nc3cccc4c3CC(O)CC4)oc2-c2ccc(C(F)(F)F)cc2)cc1 (stereo unspecified)

IC50 [1]: 101 nM
Structure (SMILES): FC(F)(F)c1ccc(-c2cnc(Nc3cccc4[nH]ncc34)o2)cc1

IC50 [1]: 5 nM
Structure (SMILES): Oc1ccc2cccc(Nc3ncc(-c4ccc(C(F)(F)F)cc4)o3)c2c1

IC50 [1]: 1.3 nM
Kp [4]: 0.21
Structure (SMILES): OC1CCc2cccc(Nc3nc(-c4ccc(F)cc4)c(-c4ccc(C(F)(F)F)cc4)o3)c2C1 (stereo unspecified)
